The record followed here is ChEMBL document CHEMBL3244309, “Structure-activity relationships of aminoalkyl and -aryl glycosides having insulin-like activity” (1978).

Test system in one assay: not listed separately
The experiment in a line: Insulin-like activity in albino CD rat fat cells assessed as stimulation of oxidation of [14C]glucose to 14CO2 at 50 ug/ml after 2 hrs by scintillation counting analysis relative to insulin. Format: functional.
Details: not given
On to `NCCCCCCS[C@H]1O[C@H](CO)[C@@H](O)[C@H](O)[C@@H]1O`, for which the Activity was 132.4%.

In the case of `NCCCCCCS[C@@H]1O[C@H](CO)[C@@H](O)[C@H](O)[C@@H]1O`, the Activity is 109.7%.

On to `NCCCCCCSC[C@@H](O)[C@@H](O)[C@H](O)[C@H](O)CO`, for which the Activity is recorded as 0%.

For `NCCCCCCSC1O[C@H]([C@H](O)CO)[C@H](O)[C@@H]1O` (some centres not stated), the Activity is 93.6%.

Consider `NCCCCCCS[C@H]1O[C@H](CO)[C@H](O)[C@H](O)[C@@H]1O`, for which the Activity was 109.9%.

With `CNC(=O)NC[C@H]1O[C@@H](SCCCCCCN)[C@@H](O)[C@@H](O)[C@@H]1O`, the Activity was 129%.

Test system in the next assay: not listed separately
The experiment in a line: Insulin-like activity in albino CD rat fat cells assessed as stimulation of oxidation of [14C]glucose to 14CO2 at 100 ug/ml after 2 hrs by scintillation counting analysis relative to insulin. It is filed as functional.
Details: not given
With `Nc1ccc(O[C@H]2O[C@H](CO)[C@@H](O)[C@H](O)[C@@H]2O)cc1`, the Activity is 2.9%.

With `NCCCCCCC(=O)NCCCCCCS[C@H]1O[C@H](CO)[C@@H](O)[C@H](O)[C@@H]1O`, the Activity came out at 47.1%.

Consider `NCCCCCCCCS[C@H]1O[C@H](CO)[C@@H](O)[C@H](O)[C@@H]1O`, for which the Activity is 0%.

With `NCCCCCCS[C@H]1O[C@H](CO)[C@@H](O)[C@H](O)[C@@H]1O`, the Activity is 40.8%.

Turning to `NCCCCCCS`, the Activity came to 15.5%.

Take `CSCCCCCCN`: the Activity amounted to 24.8%.

Turning to `NCCCCCCSCC(O)CO` (configuration not stated), the Activity was 6.9%.

As to `O=C([O-])CCCCCS[C@H]1O[C@H](CO)[C@@H](O)[C@H](O)[C@@H]1O.[Na+]`, the Activity is 0%.

With `CCCCCCCS[C@H]1O[C@H](CO)[C@@H](O)[C@H](O)[C@@H]1O`, the Activity is 0%.

Consider `CNCCCCCCS[C@H]1O[C@H](CO)[C@@H](O)[C@H](O)[C@@H]1O`, for which the Activity was determined as 0%.

For `CN(C)CCCCCCS[C@H]1O[C@H](CO)[C@@H](O)[C@H](O)[C@@H]1O`, the Activity came to 0%.

As to `C[N+](C)(C)CCCCCCS[C@H]1O[C@H](CO)[C@@H](O)[C@H](O)[C@@H]1O.[I-]`, the Activity came to 0%.

Turning to `N[C@@H]1O[C@H](CO)[C@@H](O)[C@H](O)[C@@H]1O`, the Activity is listed as 0%.

In the case of `NC[C@H]1O[C@H](CO)[C@@H](O)[C@H](O)[C@@H]1O`, the Activity was determined as 0%.

As to `NCCS[C@H]1O[C@H](CO)[C@@H](O)[C@H](O)[C@@H]1O`, the Activity turned out to be 0%.

Turning to `NCCCCS[C@H]1O[C@H](CO)[C@@H](O)[C@H](O)[C@@H]1O`, the Activity was 0%.

Take `NCCCCCS[C@H]1O[C@H](CO)[C@@H](O)[C@H](O)[C@@H]1O`: the Activity turned out to be 6.1%.

As to `NCCCCCCCS[C@H]1O[C@H](CO)[C@@H](O)[C@H](O)[C@@H]1O`, the Activity was 14.8%.

Take `Nc1ccc(CS[C@H]2O[C@H](CO)[C@@H](O)[C@H](O)[C@@H]2O)cc1`: the Activity is 0%.

For the compound `NCc1ccc(CS[C@H]2O[C@H](CO)[C@@H](O)[C@H](O)[C@@H]2O)cc1`, the Activity was determined as 9.2%.

Take `NCc1ccccc1O[C@H]1O[C@H](CO)[C@@H](O)[C@H](O)[C@@H]1O`: the Activity was 0%.

As to `NCc1ccc(O[C@H]2O[C@H](CO)[C@@H](O)[C@H](O)[C@@H]2O)cc1`, the Activity is given as 6.4%.

As to `NCCCCCCS[C@@H]1O[C@H](CO)[C@@H](O)[C@H](O)[C@@H]1O`, the Activity came out at 80%.

Take `NCCCCCCS[C@@H]1O[C@H](CO)[C@@H](O)[C@H](O)[C@H]1O`: the Activity stood at 43.8%.

For `NCCCCCCO[C@@H]1O[C@H](CO)[C@@H](O)[C@H](O)[C@H]1O`, the Activity stood at 23.3%.

As to `NCCCCCCO[C@H]1O[C@H](CO)[C@@H](O)[C@H](O)[C@@H]1O`, the Activity is 23.3%.

Turning to `NCCCCCC(=O)N[C@@H]1O[C@H](CO)[C@@H](O)[C@H](O)[C@@H]1O`, the Activity turned out to be 2.6%.

On to `NCCCCCCC(=O)N[C@@H]1O[C@H](CO)[C@@H](O)[C@H](O)[C@@H]1O`, for which the Activity came out at 20.5%.

`NCCCCCCCC(=O)N[C@@H]1O[C@H](CO)[C@@H](O)[C@H](O)[C@@H]1O`: the Activity worked out at 22.4%.

With `NCCCCCCS(=O)(=O)[C@H]1O[C@H](CO)[C@@H](O)[C@H](O)[C@@H]1O`, the Activity is on record as 33.3%.

For the compound `NCCCCCCS[C@H]1O[C@H](CO)[C@H](O)[C@@H](O)[C@@H]1O`, the Activity is on record as 63.7%.

Take `NCCCCCCS[C@@H]1O[C@H](CO)[C@H](O)[C@@H](O)[C@@H]1O`: the Activity is listed as 75.2%.

For `NCCCCCCS[C@@H]1O[C@H](CO)[C@H](O)[C@H](O)[C@H]1O`, the Activity turned out to be 68.8%.

Regarding `NCCCCCCS[C@H]1O[C@H](CO[C@H]2O[C@H](CO)[C@@H](O)[C@H](O)[C@@H]2O)[C@@H](O)[C@H](O)[C@@H]1O`, the Activity is reported as 21.6%.

As to `NCCCCCCS[C@H]1O[C@H](CO)[C@@H](O[C@H]2O[C@H](CO)[C@@H](O)[C@H](O)[C@@H]2O)[C@H](O)[C@@H]1O`, the Activity is recorded as 37.3%.

As for `NCCCCCCS[C@H]1O[C@H](CO)[C@@H](O)[C@H](O[C@H]2O[C@H](CO)[C@@H](O)[C@H](O)[C@@H]2O)[C@@H]1O`, the Activity is listed as 15.7%.

Regarding `NCCCCCCS[C@H]1O[C@H](CO)[C@@H](O)[C@H](O)[C@@H]1O[C@H]1O[C@H](CO)[C@@H](O)[C@H](O)[C@@H]1O`, the Activity stood at 21.6%.

Take `NCCCCCCS[C@@H]1O[C@H](CO)[C@@H](O)[C@H](O)[C@@H]1O[C@H]1O[C@H](CO)[C@@H](O)[C@H](O)[C@@H]1O`: the Activity was 0%.

On to `C[C@H]1O[C@H](SCCCCCCN)[C@@H](O)[C@@H](O)[C@@H]1O`, for which the Activity was found to be 0%.

Turning to `COC[C@H]1O[C@H](SCCCCCCN)[C@@H](O)[C@@H](O)[C@@H]1O`, the Activity was 37.5%.

Take `NCCCCCCS[C@H]1O[C@H](CO)[C@@H](OC(N)=O)[C@H](O)[C@@H]1O`: the Activity is 64.2%.

Consider `NCCCCCCS[C@H]1O[C@H](COC(N)=O)[C@@H](O)[C@H](O)[C@@H]1O`, for which the Activity is 102.9%.

Take `CC(=O)N[C@@H]1[C@@H](O)[C@H](O)[C@@H](CO)O[C@H]1SCCCCCCN`: the Activity is 36.3%.

Another assay has as its system Rattus norvegicus. The experiment in a line: In vivo insulin-like activity in rat omental adipose tissue assessed as stimulation of lipogenesis by measuring conversion of [14C]glucose to [14C]lipids at 500 mg/kg, ip after 2 hrs. Format: functional. The settings on record: route intraperitoneal. In short, it runs like this: (§1)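 Overnight-fasted female rats (140–150 g) given one ip injection of saccharide neutralized to pH 7.5 with 0.1 N HCl, together with [14C]glucose (2 μCi/rat), in physiological saline. Controls received the same solution without saccharide or insulin; insulin reference was 200 mU/kg. After 2 h, 14C incorporated per gram of tissue was measured: diaphragm glycogen and omental adipose total lipids. Mean of five animals, % above control.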
Regarding `NCCCCCCS[C@@H]1O[C@H](CO)[C@@H](O)[C@H](O)[C@@H]1O`, the Activity is given as 86%.

In another assay the test system is Rattus norvegicus. In words: In vivo insulin-like activity in rat diaphragm muscle assessed as stimulation of glycogenolysis by measuring conversion of [14C]glucose to [14C]glycogen at 500 mg/kg, ip after 2 hrs. The settings on record: route intraperitoneal, in the assay text read “glycogenesis” for “glycogenolysis”. It is filed as functional. In short, it runs like this: as §1
On to `NCCCCCCS[C@@H]1O[C@H](CO)[C@@H](O)[C@H](O)[C@@H]1O`, for which the Activity amounted to 74%.

Test system in the next assay: not listed separately
In words: Insulin-like activity in albino CD rat fat cells assessed as stimulation of oxidation of [14C]glucose to 14CO2 at 750 ug/ml after 2 hrs by scintillation counting analysis relative to insulin. It is filed as functional.
Details: not given
On to `Nc1ccc(O[C@H]2O[C@H](CO)[C@@H](O)[C@H](O)[C@@H]2O)cc1`, for which the Activity is recorded as 23.9%.
